ChEMBL document CHEMBL1141198, “Design and synthesis of tri-ring P3 benzamide-containing aminonitriles as potent, selective, orally effective inhibitors of cathepsin K” (J Med Chem, 2005)

Experiments:
Rattus norvegicus [1] = test: Mean residence time in rat administered with 0.5 mg/kg, iv; type: functional, organism-based; parameters: dose 0.5 mg/kg
How it was run: (§1)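 Rats, three per study, cassette iv dosing of up to four compounds. Formulation DMSO (<20%), PEG 400 (<20%) and water at 0.5 mg/mL per compound, given at 1 mL/kg for 0.5 mg/kg per compound.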

[2] = target: Cathepsin K (Homo sapiens) (UniProt P43235); test: Inhibitory constant against human cathepsin K using Z-Phe-Arg-AMC substrate
Cathepsin B = Cathepsin B (Homo sapiens, UniProt P07858); test: Inhibitory constant against human cathepsin B using Boc-Leu-Lys-Arg-AMC substrate
[3] = Volume of distribution in rat administered with 0.5 mg/kg, iv; type: ADME, organism-based; parameters: dose 0.5 mg/kg, route intravenous; conditions: in vivo, read-out: Vss; how it was run: as §1
Procathepsin L = Procathepsin L (Homo sapiens, UniProt P07711); test: Inhibitory constant against human cathepsin L using Z-Phe-Arg-AMC substrate
How it was run: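 Recombinant human cathepsin L at 500 pM in 50 mM MES pH 5.5, 2.5 mM DTT, 2.5 mM EDTA, 10% DMSO. Enzyme preincubated with inhibitor (8 concentrations) 30 min at 21–24 °C. Reaction started with 10 μM Z-Phe-Arg-AMC; AMC fluorescence (ex 355/em 460 nm) over first ~5 min. Ki(app) fitted with Morrison tight-binding model.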

Osteoclast = test: In vitro bone resorption in isolated rabbit osteoclasts; type: functional, cell-based; conditions: Oryctolagus cuniculus
How it was run: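 Bovine bone degraded by isolated rabbit osteoclasts; collagen degradation read by ELISA. 8-point dose–response curves; IC50 derived.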

Rattus norvegicus [4] = test: Terminal half-life in rat administered with 0.5 mg/kg, iv; type: functional, organism-based; parameters: dose 0.5 mg/kg; how it was run: as §1
[5] = Plasma clearance in rat administered with 0.5 mg/kg, iv; type: ADME, organism-based; parameters: dose 0.5 mg/kg, route intravenous; how it was run: as §1
[6] = Maximum concentration in rat administered with 0.5 mg/kg, iv; type: ADME, organism-based; parameters: dose 0.5 mg/kg, route intravenous; conditions: in vivo
Cathepsin S = Cathepsin S (Homo sapiens, UniProt P25774); test: Inhibitory constant against human cathepsin S using Z-Val-Val-Arg-AMC substrate
How it was run: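 Recombinant human cathepsin S at 500 pM in 50 mM MES pH 6.5, 2.5 mM β-mercaptoethanol, 2.5 mM EDTA, 100 mM NaCl, 0.001% BSA, 10% DMSO. 30 min enzyme–inhibitor preincubation at 21–24 °C, 8 inhibitor concentrations. Started with 60 μM Z-Val-Val-Arg-AMC; initial rates by AMC fluorescence (ex 355/em 460). Ki(app) by Morrison tight-binding fit.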

Rattus norvegicus [7] = test: Oral bioavailability in rat; type: functional, organism-based
How it was run: (§2)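 Single-compound rat PK: 0.5 mg/kg iv and 10 mg/kg oral. Bioavailability from oral versus iv exposure.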

Rattus norvegicus [8] = test: Terminal half-life in rat administered with 10 mg/kg, po; type: functional, organism-based; parameters: dose 10 mg/kg; how it was run: as §2
Rattus norvegicus [9] = test: Time of peak concentration post-dose in rat administered with 10 mg/kg, po; type: functional, organism-based; parameters: dose 10 mg/kg; how it was run: as §2
[10] = Maximum concentration in rat administered with 10 mg/kg, po; type: ADME, organism-based; parameters: dose 10 mg/kg, route oral; conditions: in vivo; how it was run: as §2
Rattus norvegicus [11] = species: Rattus norvegicus; test: Terminal half-life in rat; type: functional, organism-based
Rhesus monkey = test: Reduction of collagen breakdown products in ovariectomized rhesus monkey dosed at 15, 3 and 0.6 mg/kg, po; type: functional, Macaca mulatta; parameters: scale not given: the % may be the effect or the level left
How it was run: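 OVX rhesus monkeys (mean age 15 y, 3 y post-surgery): vehicle 1% carboxymethylcellulose po qd 2 days, then compound po qd 8–11 days at 15, 3 or 0.6 mg/kg, then 3 days vehicle. Controls on vehicle for 13 days. 24-h urine collected pre-dose, during dosing and 10–17 days after; urinary NTx normalized to creatinine (nM/mM).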

Cathepsin K = target: T1, Cathepsin K (Oryctolagus cuniculus, UniProt P43236); test: Inhibitory constant against rabbit cathepsin K using Z-Phe-Arg-AMC substrate; conditions: read-out: Ki app
T1 sequence (P43236 whole entry): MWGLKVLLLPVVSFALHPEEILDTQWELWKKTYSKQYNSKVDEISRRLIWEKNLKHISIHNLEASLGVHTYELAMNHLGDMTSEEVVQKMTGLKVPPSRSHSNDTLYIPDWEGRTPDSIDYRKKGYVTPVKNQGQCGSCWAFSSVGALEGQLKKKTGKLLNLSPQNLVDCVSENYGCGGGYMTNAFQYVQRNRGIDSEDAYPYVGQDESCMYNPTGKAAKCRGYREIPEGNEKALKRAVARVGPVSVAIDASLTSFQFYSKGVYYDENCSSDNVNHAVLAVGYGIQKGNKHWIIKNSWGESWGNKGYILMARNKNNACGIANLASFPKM

[12] = Maximum concentration in rat administered with 20 mg/kg, po; type: ADME, organism-based; parameters: dose 20 mg/kg, route oral; conditions: in vivo

Cathepsin S, sequence (P25774 whole entry): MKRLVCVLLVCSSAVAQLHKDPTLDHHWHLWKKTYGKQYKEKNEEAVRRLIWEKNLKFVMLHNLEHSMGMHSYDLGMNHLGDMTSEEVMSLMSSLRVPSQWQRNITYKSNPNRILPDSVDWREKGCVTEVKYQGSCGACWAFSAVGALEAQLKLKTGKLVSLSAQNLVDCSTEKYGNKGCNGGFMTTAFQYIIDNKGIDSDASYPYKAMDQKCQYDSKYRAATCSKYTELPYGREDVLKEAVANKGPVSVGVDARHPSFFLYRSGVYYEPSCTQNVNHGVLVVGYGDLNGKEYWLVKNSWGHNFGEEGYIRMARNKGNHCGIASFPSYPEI
Procathepsin L, sequence (P07711 whole entry): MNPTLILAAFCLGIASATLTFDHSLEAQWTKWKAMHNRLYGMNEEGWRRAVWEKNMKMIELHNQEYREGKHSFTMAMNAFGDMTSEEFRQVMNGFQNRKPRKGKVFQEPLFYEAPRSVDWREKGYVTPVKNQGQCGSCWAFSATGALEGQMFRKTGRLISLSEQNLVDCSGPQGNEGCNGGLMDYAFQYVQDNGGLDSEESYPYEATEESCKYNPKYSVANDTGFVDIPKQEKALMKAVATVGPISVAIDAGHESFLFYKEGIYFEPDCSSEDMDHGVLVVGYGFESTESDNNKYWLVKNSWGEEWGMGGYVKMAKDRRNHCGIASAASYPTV

Structure (SMILES)	Ki ([2]; read-out: Ki app)	Ki (Cathepsin B; read-out: Ki app)	Vd [3]	Ki (Procathepsin L; read-out: Ki app)	IC50 (Osteoclast)	clearance [5]	Cmax [6]	Ki (Cathepsin S; read-out: Ki app)	MRT (Rattus norvegicus [1])	T1/2 (Rattus norvegicus [4])	bioavailability (Rattus norvegicus [7])	other results
CC(C)(C)NC1CCN(c2ccc(-c3ccc(C(=O)NC4(C(=O)NCC#N)CCCCC4)cc3)cc2)CC1	–	–	10.7 L/kg	–	40 nM	84 mL/min/kg	360 nM	–	2.17 h	1.93 h	–	Ki ([2]; read-out: Ki): < 0.25 nM; Ki (Cathepsin B; read-out: Ki): 76000 nM; Ki (Procathepsin L; read-out: Ki): 1600 nM; Ki (Cathepsin S; read-out: Ki): 3900 nM
N#CCNC(=O)C1(NC(=O)c2ccc(-c3csc(N4CCC(N5CCOCC5)CC4)n3)cc2)CCCCC1	< 0.25 nM	670 nM	–	16000 nM	3 nM	–	–	6400 nM	–	–	48%	Cmax [10]: 1700 nM; T1/2 (Rattus norvegicus [11]): 5.33 h
CC(C)(C)N1CCN(c2nc(-c3ccc(C(=O)NC4(C(=O)NCC#N)CCCCC4)cc3)cs2)CC1	0.29 nM	910 nM	–	8800 nM	1 nM	–	–	19000 nM	–	–	44%	Cmax [10]: 800 nM; T1/2 (Rattus norvegicus [11]): 1.67 h
CC(C)(C)N1CCN(c2ccc(-c3ccc(C(=O)NC4(C(=O)NCC#N)CCCCC4)cc3)cc2)CC1	< 0.25 nM	510 nM	11.2 L/kg	11000 nM	13 nM	67 mL/min/kg	–	7900 nM	2.87 h	2.4 h	–	–
COCCN1CCC(Oc2ccc(-c3ccc(C(=O)NC4(C(=O)NCC#N)CCCCC4)cc3)cc2)CC1	< 0.25 nM	540 nM	3.27 L/kg	1200 nM	21 nM	43 mL/min/kg	370 nM	6200 nM	1.95 h	2.02 h	–	–
CN1CCC(Oc2ccc(-c3ccc(C(=O)NC4(C(=O)NCC#N)CCCCC4)cc3)cc2)CC1	< 0.25 nM	530 nM	11.1 L/kg	5600 nM	20 nM	97 mL/min/kg	320 nM	12000 nM	1.9 h	1.9 h	–	–
CN1CCC(c2nc(-c3ccc(C(=O)NC4(C(=O)NCC#N)CCCCC4)cc3)cs2)CC1	1.6 nM	1400 nM	–	15000 nM	61 nM	–	1430 nM	20000 nM	0.233 h	0.717 h	–	–

More lines, main results first:

Ki ([2]; read-out: Ki app)	Ki (Cathepsin B; read-out: Ki app)	Vd [3]	Ki (Procathepsin L; read-out: Ki app)	IC50 (Osteoclast)	clearance [5]	Cmax [6]	Ki (Cathepsin S; read-out: Ki app)	Structure (SMILES)	MRT (Rattus norvegicus [1])	T1/2 (Rattus norvegicus [4])	bioavailability (Rattus norvegicus [7])	other results
6.1 nM	56000 nM	1.55 L/kg	540 nM	320 nM	40 mL/min/kg	1200 nM	5500 nM	N#CCNC(=O)C1(NC(=O)c2ccc(-c3ccc(S(=O)(=O)N4CCN(CC(F)(F)F)CC4)cc3)cc2)CCCCC1	0.65 h	0.767 h	–	–
0.67 nM	870 nM	8.46 L/kg	2300 nM	10 nM	104 mL/min/kg	250 nM	13000 nM	CN1CCCC(Oc2ccc(-c3ccc(C(=O)NC4(C(=O)NCC#N)CCCCC4)cc3)cc2)C1 (centres undefined)	1.35 h	1.5 h	–	–
< 0.25 nM	420 nM	7.23 L/kg	7900 nM	77 nM	71 mL/min/kg	500 nM	4900 nM	N#CCNC(=O)C1(NC(=O)c2ccc(-c3ccc(N4CCNCC4)cc3)cc2)CCCCC1	1.73 h	1.4 h	21%	T1/2 (Rattus norvegicus [8]): 1.88 h; Tmax (Rattus norvegicus [9]): 2 h
< 0.25 nM	640 nM	25.3 L/kg	9100 nM	59 nM	231 mL/min/kg	220 nM	16000 nM	N#CCNC(=O)C1(NC(=O)c2ccc(-c3ccc(OC4CCN(CCO)CC4)cc3)cc2)CCCCC1	1.83 h	2.05 h	–	–
< 0.25 nM	380 nM	3.29 L/kg	430 nM	20 nM	82 mL/min/kg	1000 nM	9100 nM	N#CCNC(=O)C1(NC(=O)c2ccc(-c3ccc(S(=O)(=O)N4CCNCC4)cc3)cc2)CCCCC1	0.667 h	1.3 h	–	–
0.45 nM	690 nM	–	8800 nM	3 nM	–	–	42000 nM	N#CCNC(=O)C1(NC(=O)c2ccc(-c3csc(N4CCC(N5CCCCC5)CC4)n3)cc2)CCCCC1	–	–	35%	Cmax [10]: 360 nM; T1/2 (Rattus norvegicus [11]): 3.35 h
0.2 nM	1000 nM	–	6000 nM	5 nM	–	–	47000 nM	CN1CCN(c2nc(-c3ccc(C(=O)NC4(C(=O)NCC#N)CCCCC4)cc3)cs2)CC1	–	–	68%	Activity (Rhesus monkey): 76%; T1/2 (Rattus norvegicus [11]): 3.4 h; Ki (Cathepsin K): 0.5 nM; Cmax [12]: 1400 nM
< 0.25 nM	280 nM	1.76 L/kg	900 nM	35 nM	37 mL/min/kg	660 nM	7900 nM	N#CCNC(=O)C1(NC(=O)c2ccc(-c3ccc(C4(F)CCNCC4)cc3)cc2)CCCCC1	0.8 h	0.783 h	–	–
